Results from ChEMBL document CHEMBL3813596, “Conformational Constraint of the Glycerol Moiety of Lysophosphatidylserine Affords Compounds with Receptor Subtype Selectivity” (J Med Chem, 2016).
The source made the active and inactive calls. No cut-off for these calls is given here.

Experiments:
[1] = biological target: Probable G-protein coupled receptor 34 (Mus musculus) (UniProt Q9R1K6); assay: (§1) Agonist activity at mouse GPR34 expressed in HEK293A cells cotransfected with chimeric Galphaq/il after 1.5 hrs by alkaline phosphatase tagged-TGFalpha shedding assay; format: cell-based; conditions: HEK293-A
[2] = biological target: Probable G-protein coupled receptor 34 (Mus musculus, UniProt Q9R1K6); assay: as §1; format: cell-based, HEK293-A
[3] = biological target: Putative P2Y purinoceptor 10 (Mus musculus) (UniProt Q8BFU7); assay: Intrinsic activity at mouse P2Y10 receptor expressed in HEK293A cells after 1.5 hrs by alkaline phosphatase tagged-TGFalpha shedding assay relative to diF-C3-ph-o-O-C11; format: cell-based; conditions: HEK293-A
In short: (§2)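 It is a dimensionless estimate of agonist activity. The GPR34 assay used HEK293A cells with chimeric Gαq/i1 and a 1.5 h incubation; the P2Y10 assay used HEK293A cells.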

[4] = biological target: Probable G-protein coupled receptor 34 (Mus musculus) (UniProt Q9R1K6); assay: Intrinsic activity at mouse GPR34 expressed in HEK293A cells cotransfected with chimeric Galphaq/il after 1.5 hrs by alkaline phosphatase tagged-TGFalpha shedding assay relative to O-(Hydroxy(((2R,3R)-2-(((3-(2-((3-phenoxybenzyl)oxy)phenyl)-propanoyl)oxy)methyl)tetrahydro-2H-pyran-3-yl)oxy)phosphoryl)-L-serine; format: cell-based; conditions: HEK293-A; in short: as §2
[5] = biological target: Putative P2Y purinoceptor 10 (Mus musculus) (UniProt Q8BFU7); assay: (§3) Agonist activity at mouse P2Y10 receptor expressed in HEK293A cells after 1.5 hrs by alkaline phosphatase tagged-TGFalpha shedding assay; format: cell-based; conditions: HEK293-A
In short: (§4)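 Transient transfection of HEK293 cells with AP-TGFα plus the mouse receptor. For GPR34, HEK293A cells also got a chimeric Gαq/i1 subunit; P2Y10 was run in HEK293A and GPR174 in HEK293FT. Cells were seeded 24 h post-transfection in 5 mM HEPES (pH 7.4) HBSS onto serial 3.2-fold compound dilutions (top final 32 μM or lower, limited by mock-cell signal). Ki16425 was present, and incubation ran 1.5 h.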

[6] = biological target: Putative P2Y purinoceptor 10 (Mus musculus, UniProt Q8BFU7); assay: as §3; format: cell-based, HEK293-A; in short: as §4
[7] = biological target: Probable G-protein coupled receptor 174 (Mus musculus) (UniProt Q3U507); assay: Agonist activity at mouse GPR174 expressed in HEK293FT cells after 1.5 hrs by alkaline phosphatase tagged-TGFalpha shedding assay; format: cell-based; in short: as §4
[8] = biological target: Putative P2Y purinoceptor 10 (Mus musculus) (UniProt Q8BFU7); assay: Agonist activity at mouse P2Y10 receptor expressed in rat McA-RH7777 cells assessed as induction of actin stress fiber formation at 100 nM after 30 mins by Alexa fluor 594-labelled phalloidin/DAPI staining based fluorescence microscopy; format: cell-based
In short: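 McA-RH7777 rat hepatoma cells stably expressing mouse P2Y10, or mock-infected, seeded on collagen I at 2.5 × 10^4 cells/well, grown 24 h in 10% FBS DMEM. Serum-starved 1 h in 0.01% BSA DMEM, stimulated 30 min. Fixed in 4% paraformaldehyde, Triton X-100 permeabilised, stained 1 h with Alexa 594-phalloidin (1.5 μg/mL) and DAPI (1 μg/mL). Scored by fluorescence imaging.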

Sequence of Probable G-protein coupled receptor 174 (Mus musculus) (Q3U507 whole entry): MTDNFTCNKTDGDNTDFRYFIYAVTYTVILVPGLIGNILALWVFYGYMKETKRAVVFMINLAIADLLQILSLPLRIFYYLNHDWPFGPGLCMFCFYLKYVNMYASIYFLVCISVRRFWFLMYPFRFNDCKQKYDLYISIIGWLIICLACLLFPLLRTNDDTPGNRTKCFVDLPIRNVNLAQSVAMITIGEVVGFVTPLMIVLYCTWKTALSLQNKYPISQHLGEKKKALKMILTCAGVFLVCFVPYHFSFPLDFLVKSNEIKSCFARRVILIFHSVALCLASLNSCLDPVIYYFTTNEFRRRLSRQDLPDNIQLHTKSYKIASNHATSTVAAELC
Sequence of Probable G-protein coupled receptor 34 (Q9R1K6 whole entry): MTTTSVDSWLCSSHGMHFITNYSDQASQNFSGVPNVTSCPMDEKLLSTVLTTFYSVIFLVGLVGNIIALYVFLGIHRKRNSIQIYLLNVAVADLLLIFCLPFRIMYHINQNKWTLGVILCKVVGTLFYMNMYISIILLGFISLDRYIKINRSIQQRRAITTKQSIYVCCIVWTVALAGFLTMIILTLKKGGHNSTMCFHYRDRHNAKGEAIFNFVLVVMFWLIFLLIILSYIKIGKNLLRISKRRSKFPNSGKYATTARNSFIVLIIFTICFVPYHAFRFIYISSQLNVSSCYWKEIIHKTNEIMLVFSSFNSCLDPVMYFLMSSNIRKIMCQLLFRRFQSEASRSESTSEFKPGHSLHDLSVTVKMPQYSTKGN
Sequence of Probable G-protein coupled receptor 34 (Mus musculus) (Q9R1K6 whole entry): as above
Sequence of Putative P2Y purinoceptor 10 (Mus musculus) (Q8BFU7 whole entry): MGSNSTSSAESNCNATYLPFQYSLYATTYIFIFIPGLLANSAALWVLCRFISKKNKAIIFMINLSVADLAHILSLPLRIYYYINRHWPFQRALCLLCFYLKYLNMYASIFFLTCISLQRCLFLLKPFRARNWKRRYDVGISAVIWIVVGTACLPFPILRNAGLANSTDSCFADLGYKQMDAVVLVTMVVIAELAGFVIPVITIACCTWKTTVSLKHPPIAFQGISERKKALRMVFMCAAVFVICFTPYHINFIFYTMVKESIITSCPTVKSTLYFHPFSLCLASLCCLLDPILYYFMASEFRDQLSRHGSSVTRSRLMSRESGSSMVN
Sequence of Putative P2Y purinoceptor 10 (Q8BFU7 whole entry): as above

Row | SMILES | Emax [1] | EC50 ([2]; read-out: EC50) [nM] | Intrinsic activity [3] | Intrinsic activity [4] | Emax [5] | EC50 ([6]; read-out: EC50) [nM] | Activity [7] | EC50 ([2]; hek293-a) | Activity [8] | EC50 ([6]; hek293-a) | pEC50 [1]
1 | N[C@@H](COP(=O)(O)OC[C@H]1OCC=C[C@H]1OC(=O)CCc1ccccc1OCc1cccc(Oc2ccccc2)c1)C(=O)O | 16.5% | 180 | inactive | 0.86 | inactive | > 1000 | – | – | – | – | –
2 | CCCCCCCC/C=C\CCCCCCCC(=O)OC[C@@H]1OCC=C[C@H]1OP(=O)(O)OC[C@@H](N)C(=O)O (single isomer, unassigned) | inactive | > 1000 | 0.004 | inactive | 11.5% | 450 | – | – | – | – | –
3 | CCCCCCCCCCCOc1ccccc1CCC(=O)OC[C@H]1OCCC[C@@H]1OP(=O)(O)OC[C@H](N)C(=O)O | 5.3% | 640 | 0.002 | 0.082 | 7.5% | 610 | inactive | – | – | – | –
4 | N[C@@H](COP(=O)(O)OC[C@H]1OCCC[C@H]1OC(=O)CCc1cccc(OCc2cccc(Oc3ccccc3)c2)c1)C(=O)O | – | – | inactive | – | inactive | > 1000 | – | Not Active | – | – | –
5 | CCCCCCCCCCCOc1ccccc1CCC(=O)OCc1ccc(OP(=O)(O)OC[C@H](N)C(=O)O)cc1 | – | – | inactive | – | inactive | > 1000 | – | Not Active | inactive | – | –
6 | CCCCCCCC/C=C\CCCCCCCC(=O)O[C@@H]1CCCO[C@@H]1COP(=O)(O)OC[C@H](N)C(=O)O | – | > 1000 | – | – | – | > 1000 | inactive | – | – | – | –
7 | CCCCCCCC/C=C\CCCCCCCC(=O)OC[C@@H](O)COP(=O)(O)OC[C@H](N)C(=O)O | 9.5% | – | 0.073 | 0.33 | 12.5% | 25 | – | – | Active | – | –
8 | CCCCCCCC/C=C\CCCCCCCC(=O)O[C@H]1C=CCO[C@@H]1COP(=O)(O)OC[C@H](N)C(=O)O | – | – | inactive | – | inactive | > 1000 | – | Not Active | – | – | –
9 | N[C@@H](COP(=O)(O)O[C@@H]1C=CCO[C@@H]1COC(=O)CCc1ccccc1OCc1cccc(Oc2ccccc2)c1)C(=O)O | 12.4% | 600 | inactive | 0.2 | inactive | > 1000 | – | – | – | – | –
10 | CCCCCCCC/C=C\CCCCCCCC(=O)O[C@H]1CCCO[C@@H]1COP(=O)(O)OC[C@H](N)C(=O)O | – | – | – | – | – | – | inactive | Not Active | – | Not Active | –
11 | CCCCCCCCCCCOc1ccccc1CCC(=O)OC[C@H]1OCC=C[C@@H]1OP(=O)(O)OC[C@H](N)C(=O)O | – | – | 0.071 | – | 7.6% | 17 | – | Not Active | Active | – | –
12 | CCCCCCCCCCCOc1ccccc1CCC(=O)O[C@H]1CCCO[C@@H]1COP(=O)(O)OCC(N)C(=O)O (single isomer, unassigned) | < 3% | – | 0.0098 | inactive | 7.2% | 290 | inactive | Not Active | – | – | inactive
13 | N[C@@H](COP(=O)(O)O[C@@H]1CCCO[C@@H]1COC(=O)CCc1ccc(OCc2cccc(Oc3ccccc3)c2)cc1)C(=O)O | – | – | inactive | – | inactive | > 1000 | – | Not Active | – | – | –
14 | CCCCCCCC/C=C\CCCCCCCC(=O)OC[C@@H]1OCCC[C@@H]1OP(=O)(O)OC[C@@H](N)C(=O)O (single isomer, unassigned) | 11.1% | 210 | – | 0.53 | – | – | inactive | – | – | Not Active | –
15 | N[C@@H](COP(=O)(O)OC[C@H]1OCCC[C@@H]1OC(=O)CCc1ccccc1OCc1cccc(Oc2ccccc2)c1)C(=O)O | inactive | > 1000 | inactive | inactive | inactive | > 1000 | inactive | – | – | – | –
16 | CCCCCCCCCCCOc1ccccc1CCC(=O)O[C@@H]1CCCO[C@@H]1COP(=O)(O)OCC(N)C(=O)O (single isomer, unassigned) | inactive | > 1000 | inactive | inactive | inactive | > 1000 | inactive | – | – | – | –
17 | CCCCCCCCCCCOc1ccccc1CCC(=O)OCc1cccc(OP(=O)(O)OC[C@H](N)C(=O)O)c1 | – | – | 0.23 | – | 10.8% | 6.7 | – | Not Active | Active | – | –
18 | CCCCCCCCCCCOc1ccccc1CCC(=O)OCc1ccccc1OP(=O)(O)OC[C@H](N)C(=O)O | 5.9% | 700 | 0.02 | 0.2 | 5.8% | 45 | – | – | Active | – | –
19 | CCCCCCCCCCCOc1ccccc1CCC(=O)OC[C@H]1OCC=C[C@H]1OP(=O)(O)OC[C@H](N)C(=O)O | – | 510 | 0.05 | – | 12.4% | 42 | – | – | Active | – | –
20 | CCCCCCCC/C=C\CCCCCCCC(=O)OC[C@@H]1OCCC[C@H]1OP(=O)(O)OC[C@@H](N)C(=O)O (single isomer, unassigned) | 8.7% | 100 | – | 1.03 | – | 450 | inactive | – | – | – | –
21 | CCCCCCCCCCCOc1ccccc1CCC(=O)O[C@H]1C=CCO[C@@H]1COP(=O)(O)OCC(N)C(=O)O (single isomer, unassigned) | inactive | – | inactive | inactive | inactive | > 1000 | – | Not Active | – | – | inactive
22 | CCCCCCCC/C=C\CCCCCCCC(=O)OC[C@@H]1OCC=C[C@@H]1OP(=O)(O)OC[C@@H](N)C(=O)O (single isomer, unassigned) | inactive | > 1000 | inactive | inactive | inactive | > 1000 | – | – | – | – | –
23 | N[C@@H](COP(=O)(O)O[C@H]1C=CCO[C@@H]1COC(=O)CCc1ccccc1OCc1cccc(Oc2ccccc2)c1)C(=O)O | 11.7% | 460 | 0.0053 | 0.25 | 11.5% | 330 | – | – | – | – | –
24 | N[C@@H](COP(=O)(O)OC[C@H]1OCCC[C@H]1OC(=O)CCc1ccc(OCc2cccc(Oc3ccccc3)c2)cc1)C(=O)O | inactive | > 1000 | inactive | inactive | inactive | > 1000 | – | – | – | – | –
25 | CCCCCCCCCCCOc1ccccc1CCC(=O)O[C@@H]1C=CCO[C@@H]1COP(=O)(O)OCC(N)C(=O)O (single isomer, unassigned) | inactive | > 1000 | inactive | inactive | inactive | > 1000 | – | – | – | – | –
26 | N[C@@H](COP(=O)(O)O[C@H]1CCCO[C@@H]1COC(=O)CCc1ccccc1OCc1cccc(Oc2ccccc2)c1)C(=O)O | 9.8% | 340 | inactive | 0.24 | inactive | > 1000 | inactive | – | – | – | –
27 | N[C@@H](COP(=O)(O)OC[C@H]1OCC=C[C@@H]1OC(=O)CCc1ccccc1OCc1cccc(Oc2ccccc2)c1)C(=O)O | inactive | > 1000 | inactive | inactive | inactive | > 1000 | – | – | – | – | –
28 | CCCCCCCC/C=C\CCCCCCCC(=O)O[C@@H]1C=CCO[C@@H]1COP(=O)(O)OC[C@H](N)C(=O)O | – | 560 | inactive | – | inactive | > 1000 | – | – | – | – | –
29 | N[C@@H](COP(=O)(O)O[C@@H]1CCCO[C@@H]1COC(=O)CCc1cccc(OCc2cccc(Oc3ccccc3)c2)c1)C(=O)O | inactive | > 1000 | inactive | inactive | inactive | > 1000 | – | – | – | – | –
30 | CCCCCCCCCCCOc1ccccc1CCC(=O)OC[C@H]1OCCC[C@H]1OP(=O)(O)OC[C@H](N)C(=O)O | 5.2% | 110 | 0.0038 | 0.41 | 10.6% | 470 | inactive | – | – | – | –
